{"source": "paper PMC9306620", "about": "(Clinical Pharmacology in Drug Development, 2022)", "key": {"[1]": {"tested_on": "HIV-1 subtypes", "settings": "in vitro; cited from earlier work"}, "[2]": {"tested_on": "uridine diphosphate glucuronosyltransferase 1A1", "settings": "in vitro; cited from earlier work"}, "[3]": {"assay": "Part 1: safety and tolerability", "type": "in vivo, healthy participants", "settings": "N = 18", "in_short": "(§1)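 Safety followed a single oral 200 mg dose given as two 100-mg capsules or tablets. Adverse events, clinical laboratory tests, vital signs, 12-lead ECG and physical examination were monitored. The safety population was all participants receiving ≥1 dose, summarized descriptively by treatment. AEs occurring later than last treatment + 5 days were not counted. The investigator assessed each AE for drug relatedness.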"}, "[4]": {"assay": "Part 2: food effect on plasma pharmacokinetics of the tablet formulation", "type": "in vivo, healthy participants", "settings": "for AUC(0-t) / AUC(0-inf) / Cmax: human, plasma, oral, 200 mg, geometric LS mean, part 2, analysis of variance; for AUC(0-t): AUC0-t; for AUC(0-inf): AUC0-∞", "in_short": "(§2)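 Randomized, open-label, single-dose crossover in healthy adults aged 18–55, with periods separated by a ≥7-day washout. Each oral 200 mg dose was given as two 100-mg units. Plasma was sampled 40 min predose and 1–96 h postdose and assayed by UHPLC-MS/MS. Noncompartmental parameters used actual sampling times. ln-AUC0-t, AUC0-∞ and Cmax were analysed by linear mixed-effects model (treatment, period, sequence fixed; participant random) with 90% CIs.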"}, "[5]": {"settings": "cited from earlier work"}, "[6]": {"assay": "Part 2: safety and tolerability", "type": "in vivo, healthy participants", "settings": "for Adverse events: abdominal distention (drug related) / Adverse events: anxiety / Adverse events: any event / Adverse events: diarrhea (drug related) / Adverse events: dysmenorrhea / Adverse events: eye irritation / Adverse events: rash maculopapular (drug related, led to withdrawal): part 2, tablet 200 mg", "in_short": "as §1"}, "[7]": {"settings": "drug interaction studies; cited from earlier work"}, "[8]": {"tested_on": "HIV-1", "settings": "200-mg dose, treatment-naive adults with HIV-1, phase IIa; cited from earlier work"}, "[9]": {"tested_on": "organic anion-transporting polypeptide 1B3", "settings": "in vitro; cited from earlier work"}, "[10]": {"type": "in vivo, healthy participants", "settings": "200 mg, moderate-fat meal; for AUC(0-t) / AUC(0-inf) / Cmax: human, plasma, oral, geometric LS mean, part 1, analysis of variance, n = 18; for AUC(0-t): AUC0-t; for AUC(0-inf): AUC0-∞", "in_short": "as §2"}, "[11]": {"settings": "tablet 200 mg, high fat, n = 21"}, "[12]": {"settings": "tablet 200 mg, moderate fat, n = 20"}, "[13]": {"settings": "tablet 200 mg, high fat vs fasted, part 2"}, "[14]": {"settings": "tablet 200 mg, moderate fat vs fasted, part 2"}}, "note": "“And” between values parts separate entries of the source, which are not always exact repeats. Equal entries are not always repeated. Where two headings read alike, the source gives them in different places."}
{"smiles": "C=C(C)[C@@H]1CC[C@]2(NCCN3CCS(=O)(=O)CC3)CC[C@]3(C)[C@H](CC[C@@H]4[C@@]5(C)CC=C(C6=CC[C@@](CF)(C(=O)O)CC6)C(C)(C)[C@@H]5CC[C@]43C)[C@@H]12", "note": "[GSK3640254]", "values": [{"measurement": "inhibition across various HIV-1 subtypes", "setting": "[1]", "result": "broad‐spectrum potent inhibition"}, {"measurement": "inhibition of uridine diphosphate glucuronosyltransferase 1A1", "setting": "[2]", "result": "inhibitor"}, {"measurement": "Adverse events: abdominal distention (drug related)", "setting": "[3]; part 1, capsule 200 mg", "result": "0 n (%)"}, {"measurement": "Adverse events: anxiety", "setting": "[3]; part 1, capsule 200 mg", "result": "0 n (%)"}, {"measurement": "Adverse events: diarrhea (drug related)", "setting": "[3]; part 1, capsule 200 mg", "result": "0 n (%)"}, {"measurement": "Adverse events: dysmenorrhea", "setting": "[3]; part 1, capsule 200 mg", "result": "0 n (%)"}, {"measurement": "Adverse events: eye irritation", "setting": "[3]; part 1, capsule 200 mg", "result": "0 n (%)"}, {"measurement": "Adverse events: rash maculopapular (drug related, led to withdrawal)", "setting": "[3]; part 1, capsule 200 mg", "result": "0 n (%)"}, {"measurement": "Adverse events: abdominal distention (drug related)", "setting": "[3]; part 1, tablet 200 mg", "result": "0 n (%)"}, {"measurement": "Adverse events: anxiety", "setting": "[3]; part 1, tablet 200 mg", "result": "0 n (%)"}, {"measurement": "Adverse events: any event", "setting": "[3]; part 1, tablet 200 mg", "result": "1 (6) n (%)"}, {"measurement": "Adverse events: diarrhea (drug related)", "setting": "[3]; part 1, tablet 200 mg", "result": "0 n (%)"}, {"measurement": "Adverse events: dysmenorrhea", "setting": "[3]; part 1, tablet 200 mg", "result": "0 n (%)"}, {"measurement": "Adverse events: eye irritation", "setting": "[3]; part 1, tablet 200 mg", "result": "1 (6%) n (%) and 1 (6) n (%)"}, {"measurement": "Adverse events: rash maculopapular (drug related, led to withdrawal)", "setting": "[3]; part 1, tablet 200 mg", "result": "0 n (%)"}, {"measurement": "AUC(0-t)", "setting": "[4]; tablet 200 mg, fasted, n = 13", "result": 12200, "unit": "ng·h/mL"}, {"measurement": "AUC(0-t)", "setting": "[4]; [11]", "result": 34100, "unit": "ng·h/mL"}, {"measurement": "AUC(0-t)", "setting": "[4]; [12]", "result": 38500, "unit": "ng·h/mL"}, {"measurement": "AUC(0-inf)", "setting": "[4]; tablet 200 mg, fasted, n = 10", "result": 14200, "unit": "ng·h/mL"}, {"measurement": "AUC(0-inf)", "setting": "[4]; [11]", "result": 36900, "unit": "ng·h/mL"}, {"measurement": "AUC(0-inf)", "setting": "[4]; [12]", "result": 41600, "unit": "ng·h/mL"}, {"measurement": "Cmax", "setting": "[4]; tablet 200 mg, fasted, n = 13", "result": 351, "unit": "ng/mL"}, {"measurement": "Cmax", "setting": "[4]; [11]", "result": 1080, "unit": "ng/mL"}, {"measurement": "Cmax", "setting": "[4]; [12]", "result": 1440, "unit": "ng/mL"}, {"measurement": "AUC0-t, geometric LS mean ratio compared with fasted conditions", "setting": "[4]; [13]", "result": 2.79}, {"measurement": "AUC0-∞, geometric LS mean ratio compared with fasted conditions", "setting": "[4]; [13]", "result": 2.59}, {"measurement": "Cmax, geometric LS mean ratio compared with fasted conditions", "setting": "[4]; [13]", "result": 3.08}, {"measurement": "mean Cmax, fold higher than under fasted conditions", "setting": "[4]; tablet 200 mg, high-fat conditions, part 2", "result": "~3", "unit": "fold"}, {"measurement": "AUC0-t, geometric LS mean ratio compared with fasted conditions", "setting": "[4]; [14]", "result": 3.15}, {"measurement": "AUC0-∞, geometric LS mean ratio compared with fasted conditions", "setting": "[4]; [14]", "result": 2.93}, {"measurement": "Cmax, geometric LS mean ratio compared with fasted conditions", "setting": "[4]; [14]", "result": 4.10}, {"measurement": "mean estimate for CL/F, lower than under fasted conditions", "setting": "[4]; tablet 200 mg, moderate- or high-fat conditions, part 2", "result": "> 60", "unit": "%"}, {"measurement": "mean Cmax, fold higher than under fasted conditions", "setting": "[4]; tablet 200 mg, moderate-fat conditions, part 2", "result": "≈ 4 fold"}, {"measurement": "t1/2, arithmetic mean (SD)", "setting": "[4]; tablet, single dose 200 mg, fasted conditions, part 2, n = 10", "result": "25.9 (3.33) hour"}, {"measurement": "t1/2, arithmetic mean (SD)", "setting": "[4]; tablet, single dose 200 mg, high-fat conditions, part 2, N = 21", "result": "25.1 (4.18) hour"}, {"measurement": "t1/2, geometric mean (%CVb)", "setting": "[4]; tablet, single dose 200 mg, moderate-fat conditions, part 2, N = 20", "result": "24.9 (18.0) hour"}, {"measurement": "estimated half-life", "setting": "[5]; 200-mg dose, healthy participants", "result": "approximately 22.6 hours"}, {"measurement": "tolerability", "setting": "[5]; phase I studies in healthy participants, headache most common AE", "result": "generally well tolerated"}, {"measurement": "Adverse events: abdominal distention (drug related)", "setting": "[6]; fasted, N = 19", "result": "0 n (%)"}, {"measurement": "Adverse events: anxiety", "setting": "[6]; fasted, N = 19", "result": "0 n (%)"}, {"measurement": "Adverse events: any event", "setting": "[6]; fasted, N = 19", "result": "0 n (%)"}, {"measurement": "Adverse events: diarrhea (drug related)", "setting": "[6]; fasted, N = 19", "result": "0 n (%)"}, {"measurement": "Adverse events: dysmenorrhea", "setting": "[6]; fasted, N = 19", "result": "0 n (%)"}, {"measurement": "Adverse events: eye irritation", "setting": "[6]; fasted, N = 19", "result": "0 n (%)"}, {"measurement": "Adverse events: rash maculopapular (drug related, led to withdrawal)", "setting": "[6]; fasted, N = 19", "result": "0 n (%)"}, {"measurement": "Adverse events: abdominal distention (drug related)", "setting": "[6]; high fat, N = 21", "result": "1 (5) n (%)"}, {"measurement": "Adverse events: anxiety", "setting": "[6]; high fat, N = 21", "result": "1 (5) n (%)"}, {"measurement": "Adverse events: any event", "setting": "[6]; high fat, N = 21", "result": "5 (24%) n (%) and 5 (24) n (%)"}, {"measurement": "Adverse events: diarrhea (drug related)", "setting": "[6]; high fat, N = 21", "result": "2 n (%) and 2 (10) n (%)"}, {"measurement": "Adverse events: dysmenorrhea", "setting": "[6]; high fat, N = 21", "result": "1 (5) n (%)"}, {"measurement": "Adverse events: eye irritation", "setting": "[6]; high fat, N = 21", "result": "0 n (%)"}, {"measurement": "Adverse events: rash maculopapular (drug related, led to withdrawal)", "setting": "[6]; high fat, N = 21", "result": "1 (5) n (%)"}, {"measurement": "Adverse events: abdominal distention (drug related)", "setting": "[6]; moderate fat, N = 20", "result": "0 n (%)"}, {"measurement": "Adverse events: anxiety", "setting": "[6]; moderate fat, N = 20", "result": "0 n (%)"}, {"measurement": "Adverse events: any event", "setting": "[6]; moderate fat, N = 20", "result": "0 n (%)"}, {"measurement": "Adverse events: diarrhea (drug related)", "setting": "[6]; moderate fat, N = 20", "result": "0 n (%)"}, {"measurement": "Adverse events: dysmenorrhea", "setting": "[6]; moderate fat, N = 20", "result": "0 n (%)"}, {"measurement": "Adverse events: eye irritation", "setting": "[6]; moderate fat, N = 20", "result": "0 n (%)"}, {"measurement": "Adverse events: rash maculopapular (drug related, led to withdrawal)", "setting": "[6]; moderate fat, N = 20", "result": "0 n (%)"}, {"measurement": "participants reporting AEs considered related to the study treatment", "setting": "[6]; part 2, tablets 200 mg, high-fat conditions", "result": 10, "unit": "%"}, {"measurement": "highest incidence of adverse events", "setting": "[6]; tablet 200 mg, high-fat conditions", "result": 24, "unit": "%"}, {"measurement": "effect on the pharmacokinetics of combined oral contraceptives", "setting": "[7]", "result": "no meaningful effect"}, {"measurement": "effect on the pharmacokinetics of dolutegravir", "setting": "[7]", "result": "no meaningful effect"}, {"measurement": "effect on the pharmacokinetics of tenofovir alafenamide", "setting": "[7]", "result": "no meaningful effect"}, {"measurement": "reduction in plasma HIV-1 RNA", "setting": "[8]", "result": "approximately 2 log10"}, {"measurement": "inhibition of organic anion-transporting polypeptide 1B3", "setting": "[9]", "result": "inhibitor"}, {"measurement": "AUC(0-t)", "setting": "[10]; capsule", "result": 33700, "unit": "ng·h/mL"}, {"measurement": "AUC(0-t)", "setting": "[10]; tablet", "result": 33800, "unit": "ng·h/mL"}, {"measurement": "AUC(0-inf)", "setting": "[10]; capsule", "result": 36900, "unit": "ng·h/mL"}, {"measurement": "AUC(0-inf)", "setting": "[10]; tablet", "result": 36900, "unit": "ng·h/mL"}, {"measurement": "Cmax", "setting": "[10]; capsule", "result": 1200, "unit": "ng/mL"}, {"measurement": "Cmax", "setting": "[10]; tablet", "result": 1310, "unit": "ng/mL"}, {"measurement": "AUC0-t, geometric LS mean ratio", "setting": "[10]; tablet vs capsule, part 1", "result": 1.00}, {"measurement": "AUC0-∞, geometric LS mean ratio", "setting": "[10]; tablet vs capsule, part 1", "result": 0.998}, {"measurement": "Cmax, geometric LS mean ratio", "setting": "[10]; tablet vs capsule, part 1", "result": 1.09}]}
